# Compounds with a hit are over-represented: about 2.1% of the library has one in this group of screens.
# A3G deaminase: blocks human APOBEC3G single-stranded DNA deamination. Q9HC16. recombinant A3G, ssDNA deamination FAM/TAMRA fluorescence. inhibition, % at 20 µM. actives 0.28% (n = 330,000);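 active means inhibition of at least 40% at 20 µM, with no more than 30% in the related APOBEC3A deaminase screen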;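 further: plate controls were DMSO wells with A3G for no effect and wells lacking A3G enzyme for full effect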
# ASAP1 GAP inh: blocks human ASAP1-stimulated Arf1 GTP hydrolysis; Q9ULH1; GDP FP detection; inhibition, % at 16.5 µM; actives 0.19% (n = 360,000); in the data active means inhibition above about 25%;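 further: 0% = vehicle with enzyme and substrate and 100% = no enzyme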
# Target sequence (Q9ULH1 325-724 limits assumed): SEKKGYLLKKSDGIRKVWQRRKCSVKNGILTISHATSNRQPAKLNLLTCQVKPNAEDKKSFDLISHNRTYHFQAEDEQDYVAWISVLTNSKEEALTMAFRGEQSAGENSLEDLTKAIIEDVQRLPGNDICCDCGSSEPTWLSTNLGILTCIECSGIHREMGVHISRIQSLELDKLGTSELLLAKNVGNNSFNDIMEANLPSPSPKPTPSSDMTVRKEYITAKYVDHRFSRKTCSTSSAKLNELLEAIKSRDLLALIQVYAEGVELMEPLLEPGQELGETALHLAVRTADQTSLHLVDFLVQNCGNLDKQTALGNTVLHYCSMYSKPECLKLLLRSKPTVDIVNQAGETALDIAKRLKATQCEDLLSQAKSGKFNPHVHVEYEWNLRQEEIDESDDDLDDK
# ARFGAP1 inhibitor: rat ARFGAP1 inhibition | Arfgap1-stimulated ARF1 GTP hydrolysis, GDP FP detection | inhibition, % at 16.5 µM | actives 0.26% (n = 360,000);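 active means inhibition above a per-plate limit, mean inhibition of low control wells plus 3 SD, cut at about 25% in these data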;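 further: 0% = DMSO wells with enzyme and 100% = wells lacking Arfgap1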
# Target sequence (Q62848 1-136 limits assumed): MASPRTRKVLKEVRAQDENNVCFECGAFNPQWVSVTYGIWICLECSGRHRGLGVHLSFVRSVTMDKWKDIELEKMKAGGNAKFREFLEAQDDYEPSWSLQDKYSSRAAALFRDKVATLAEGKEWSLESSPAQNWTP
#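 Material: rat Arfgap1 GAP domain (His6, aa 1-136), purified enzyme. Also added: human ARF1(Δ1-17)-GTP substrate. Compound dosing: 16.5 µM single point, 1.26% DMSO. Timing: enzyme reaction 120 min at 25 °C after 20 min preincubation. Signal: GDP detection by fluorescence polarization. Read-out basis: percent inhibition of GAP-stimulated GDP formation, scaled between DMSO and no-Arfgap1 medians.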
# APOBEC3A inh: inhibitors of human APOBEC3A DNA deaminase; recombinant A3A, FAM/TAMRA ssDNA deamination fluorescence; P31941; inhibition, % at 20 µM; actives 0.41% (n = 330,000);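 active means at least 40% inhibition at 20 µM here, with at most 30% in a related deaminase screen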;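 further: plate controls were A3A with DMSO for no effect and wells lacking A3A enzyme for full effect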
# Target sequence (P31941 whole entry, looked up): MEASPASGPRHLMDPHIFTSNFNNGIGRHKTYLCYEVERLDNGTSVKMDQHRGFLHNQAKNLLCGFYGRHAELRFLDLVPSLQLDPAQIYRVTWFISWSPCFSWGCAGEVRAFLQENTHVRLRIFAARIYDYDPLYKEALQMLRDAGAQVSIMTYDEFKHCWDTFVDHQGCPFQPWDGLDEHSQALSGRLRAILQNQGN
# Statin myotox sup: protects C2C12 myotubes from simvastatin toxicity | ATP luminescence, 48 h; scaled: DMSO 0, geranylgeraniol control 100 | rescue of ATP level, % at 7.49 µM | actives 0.78% (n = 330,000) | AID 602340;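 active means mean ATP rescue above about 67%, or every replicate alone reaching that limit, limit read from the data, passing the limit was not always enough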;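 further: myotubes were challenged with 10 µM simvastatin during compound exposure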
# SUMO Mot1 rescue: blocks SUMOylation pathway, rescuing yeast Mot1-301 growth | S. cerevisiae Mot1-301 growth rescue, ATP luminescence, 38.5C; percent above DMSO median, 100 means doubled | growth rescue, % at 18.8 µM | actives 1% (n = 320,000) | AID 2716;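 active means every valid replicate shows activation above 250% relative to neutral control wells; inactive means the rest, any valid replicate at or below 250%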;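 further: OY570 slx delta 5 strain wells were the positive control but not used for scaling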
# ASAP1 GAP conf: ASAP1 inhibition confirmed | ASAP1-stimulated Arf1 GTPase, GDP fluorescence polarization | actives 37% (n = 620) | shares compounds with ASAP1 GAP inh | inhibition, % at 16.5 µM;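 active means mean inhibition over triplicates exceeds the hit threshold derived for the earlier primary screening run, cut at about 25% in these data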
# ARFGAP1 inh conf: rat ARFGAP1 inhibition, confirmed; shares compounds with ARFGAP1 inhibitor; ARFGAP1-stimulated ARF1 GTP hydrolysis, GDP tracer FP; inhibition, % at 16.5 µM; actives 30% (n = 890);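 active means average inhibition over triplicates above the hit cutoff set in the earlier primary screen, cut at about 25% in these data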;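 further: 0% = Arfgap1 plus ARF1-GTP with DMSO and 100% = wells lacking Arfgap1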
# Active calls of the source: *; nt = no result given.
SMILES,A3G deaminase,ASAP1 GAP inh,ARFGAP1 inhibitor,APOBEC3A inh,Statin myotox sup,SUMO Mot1 rescue,ASAP1 GAP conf,ARFGAP1 inh conf
COc1ccc(C(=O)Nc2ccc3nc(N4CCN(C)CC4)cc(C)c3c2)c(OC)c1,-2.9,37.2*,50.3*,-3.3,-19.6,-6.7,66.0*,71.4*
CCOC(=O)C(C(=O)Nc1cccc(C)n1)C1CCCCC1 (centres undefined),-1.9,26.1*,15.7,1.4,nt,-8.5,7.5,nt
C[C@@H]1CN([C@H](C)CO)C(=O)c2cc(C3=CCCCC3)cnc2O[C@H]1CN(C)C(=O)Cc1ccncc1,nt,nt,nt,nt,1.1,nt,nt,nt
CCOC(=O)c1sc(NC(=O)CNCc2cccnc2)c(C(=O)OCC)c1C,1.1,36.9*,11.5,-1.7,-0.1,9.1,0.6,nt
CNC(=O)C[C@H]1CC[C@@H]2[C@@H](COc3ccc(NC(=O)NCc4ccccc4)cc3C(=O)N2C)O1,nt,nt,nt,nt,4.3,nt,nt,nt
COc1nc(NC(C)=O)nc(C)c1Br,-6.1,0.1,5.5,2.1,nt,-7.6,nt,nt
O=C(C[C@H]1CC[C@H]2[C@@H](COC[C@@H](O)CN2S(=O)(=O)c2ccc(F)cc2)O1)NCc1ccncn1,nt,nt,nt,nt,8.7,nt,nt,nt
COc1ccccc1/C=N\Nc1cn[nH]c(=O)c1Cl,-6.7,25.7*,27.5*,0.3,nt,nt,19.5,14.8
COc1cc(/C=N\NC(=O)c2ccc(C)nc2)ccc1OC(=O)c1ccc2c(c1)OCO2,-5.1,29.3*,28.6*,-3.9,nt,-0.8,38.3*,75.3*
CN1CCN(c2ccc(NC(=O)c3ccc(-c4cccc([N+](=O)[O-])c4)o3)cc2)CC1,-9.6,31.4*,17.1,-2.0,nt,217.9,106.2*,nt
COC(=O)c1ccc(NC(=O)c2ccc(NC(=O)c3ccco3)cc2)cc1,25.0,25.7*,38.9*,7.4,-20.7,149.1,37.9*,52.1*
CC1CCCCN1C(=O)COc1ccc(S(=O)(=O)N2CCCC2)cc1[N+](=O)[O-] (centres undefined),0.7,0.8,-4.8,1.6,-0.4,-16.4,nt,nt
COc1ccc(C2C(C(=O)c3ccccc3)N3c4ccccc4C=CC3C2[N+](=O)[O-])cc1 (centres undefined),nt,28.6*,26.8*,nt,nt,nt,12.1,9.7
COc1ccc(/C=C2\C(=O)NC(=O)c3ccccc32)cc1OC,nt,44.1*,33.2*,nt,nt,nt,41.1*,18.6
COc1ccc(CN(C)C[C@H]2Oc3ccc(NS(=O)(=O)c4ccc(Cl)cc4)cc3CC(=O)N([C@H](C)CO)C[C@H]2C)cc1,nt,nt,nt,nt,62.7,nt,nt,nt
Cc1nc2c(C)cccc2c2c1COC2,-1.3,9.8,-1.5,1.6,-7.0,-3.5,nt,nt
CO[C@@H]1CN(C)C(=O)c2ccc(NS(=O)(=O)c3ccc(C)cc3)cc2OC[C@@H](C)N(C(=O)NC(C)C)C[C@@H]1C,nt,nt,nt,nt,-2.5,nt,nt,nt
Cc1ccc(S(=O)(=O)N(C)C[C@@H]2Oc3ccc(NC(=O)Cn4cnnn4)cc3CC(=O)N([C@@H](C)CO)C[C@H]2C)cc1,nt,nt,nt,nt,-11.2,nt,nt,nt
CCN(CC)c1ccc(NC(=O)COc2ccccc2C#N)cc1S(=O)(=O)Nc1ccccc1OC,24.8,-6.1,11.9,3.8,nt,132.7,nt,nt
COc1cc2oc3ccc(C#Cc4ccc(N)cc4)cc3c(=O)c2cc1OC,nt,16.0,15.2,nt,8.4,-6.4,nt,nt
CC(=O)c1cccc(-c2ccc3c(=O)[nH]c(Nc4ccccc4)cc3c2)c1,-2.0,53.3*,29.9*,1.2,-8.9,28.4,39.4*,25.7*
O=C(/C=C\c1cn(-c2ccccc2)nc1-c1ccccc1)Nc1nccs1,-4.8,50.2*,50.1*,-1.0,nt,51.7,32.2*,71.5*
COC(=O)C[C@@H]1C[C@@H]2c3cc(NC(=O)c4cccnc4)ccc3O[C@@H]2[C@@H](CO)O1,nt,nt,nt,nt,3.0,nt,nt,nt
COc1ccc([N+](=O)[O-])cc1NC(=O)c1ccc(-n2nc(C)cc2C)cc1,-1.7,25.6*,34.9*,0.2,nt,-0.7,39.1*,71.2*
COc1cc2oc3ccc(C#Cc4ccccn4)cc3c(=O)c2cc1OC,7.2,31.0*,-6.5,3.0,-22.6,2.8,40.1*,nt
SMILES,A3G deaminase,ASAP1 GAP inh,ARFGAP1 inhibitor,APOBEC3A inh,Statin myotox sup,SUMO Mot1 rescue,ASAP1 GAP conf,ARFGAP1 inh conf
O=c1[nH]c(Nc2ccccc2)cc2ccccc12,-0.4,24.9*,32.9*,-0.3,nt,-6.5,12.6,-0.8
CC1CCN(C(=O)COC(=O)c2cc3ccccc3cc2O)CC1,-1.8,25.6*,8.1,-1.0,3.4,16.0,15.0,nt
CC=Cc1ccc2n(c1=O)C[C@@H]1[C@@H](CO)[C@H](C(=O)NCC3CC3)[C@H]2N1CC1CCOCC1 (mixture of isomers),nt,nt,nt,nt,-7.8,nt,nt,nt
CCN(CC)CCOC(=O)c1ccc(NC(=O)c2cn(-c3ccccc3)nc2-c2cccs2)cc1,-6.0,40.0*,24.7*,-3.3,13.6,nt,44.3*,60.6*
COc1cc(/C=N/NC(=O)c2ccc(O)cc2)ccc1OCC(=O)Nc1cccc([N+](=O)[O-])c1,-5.4,30.4*,71.2*,-1.9,8.7,3.3,42.4*,75.4*
CN(C)C(=O)c1cccc(-c2ccc3c(c2)[C@@H]2[C@@H](CCN2C(=O)C2CCOCC2)[C@H](CO)N3)c1,nt,nt,nt,nt,-1.7,nt,nt,nt
COc1cc(NC(=O)[C@H]2CCCN2S(=O)(=O)c2cccc3cccnc23)cc(OC)c1OC,-9.2,2.0,1.7,-0.8,8.6,-1.2,nt,nt
CC(=O)Nc1ccc(C(=O)Nc2nc(-c3cccnc3)cs2)cc1,20.2,28.9*,25.6*,4.6,8.7,3.1,52.2*,38.6*
O=C(O)C1Nc2c(O)cccc2C2C=CCC12 (centres undefined),87.7,26.2*,-3.1,97.9,nt,-17.9,19.8,nt
O=C(C[C@@H]1CC[C@H]2[C@@H](COC[C@H](O)CN2Cc2ccc(F)cc2)O1)NCc1ccncn1,nt,nt,nt,nt,13.8,nt,nt,nt
Cc1ccc(OCc2ccc(C(=O)Nc3ccc(C(N)=O)cc3)o2)c([N+](=O)[O-])c1,-4.9,59.9*,85.7*,2.7,nt,16.2,87.7*,115.6*
CCN1CCN(Cc2ccc(NC(=O)c3cc(NC(=O)c4cncc(-c5ccc(C#N)cc5)c4)cc(OC)c3)cc2C(F)(F)F)CC1,0.4,57.0*,67.1*,1.6,-5.1,-11.0,74.9*,108.0*
C[C@@H]1CN([C@@H](C)CO)C(=O)Cc2cc(NC(=O)Nc3ccc(C(F)(F)F)cc3)ccc2O[C@H]1CN(C)C,nt,nt,nt,nt,2.6,nt,nt,nt
CCNC(=S)Nc1ccc(Oc2ccccc2)cc1,0.5,13.0,3.0,1.5,nt,nt,nt,nt
N#Cc1ccc(-c2ccc(OCC(=O)NCC(=O)Nc3ccc(F)c(F)c3F)cc2)cc1,-10.1,37.5*,57.6*,-1.0,5.8,4.6,51.2*,79.8*

# Source: PubChem BioAssay
